Experimental data taken from paper PMC10913580 (Nature chemistry, 2023).

How the values were obtained:
[1] = test system: ternary complex between CRBN and off-target ZFP91; experiment: NanoBRET ternary complex formation assay; format: cell-based; details: U2OS cells expressing ZFP91-NLuc and HaloTag-CRBN, 1 μM dose
Summary of the method: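 U2OS stably expressing ZFP91–NLuc, transfected with HaloTag–CRBN plasmid (2 μg per 100,000 cells). After 14 h, plated at 3,000 cells/well in phenol-red-free Opti-MEM with 4% FBS. NanoBRET 618 ligand 100 nM final, 18 h; no-ligand control wells. Compound 1 μM final, 15 min; furimazine 10 μM final, 5 min. mBU = (618/460 nm emission) × 1,000, minus no-ligand control.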

SALL4 = SALL4 (Homo sapiens, UniProt Q96SW2+Q9UJQ4); experiment: Global proteomic analysis of KELLY cells treated with PROTACs; format: cell-based; details: 100 nM
Summary of the method: (§1)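 Cells were dosed with test compound at 0.1 μM or with DMSO for 5 h, then washed in PBS and snap-frozen. Lysis was in 8 M urea, 50 mM NaCl, 50 mM EPPS pH 8.5 with protease and phosphatase inhibitors, with bead beating. Digestion used LysC (1:50, 12 h, room temperature), then trypsin (1:50, 6 h, 37 °C). Label-free LC-MS followed; abundances were scaled and statistics run with limma.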

ZFP91 [2] = target: T1, ZFP91 (Homo sapiens, UniProt Q96JP5+Q96SW2); experiment: Immunoblot of endogenous ZFP91 in Jurkat cells; format: cell-based
Summary of the method: (§2)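 Cells grown in RPMI 1640 with 10% FBS, then compound-treated. Lysis in ice-cold M-PER with protease and phosphatase inhibitors. 20–50 μg protein run on 4–12% Bis-Tris gels and transferred to nitrocellulose. Probed with anti-ZFP91 or anti-IKZF3 primary antibodies (1:1,000), then fluorescent secondaries (1:3,000).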

ALK = ALK (Homo sapiens, UniProt P06748+Q96SW2+Q9UM73); experiment: Global proteomic analysis of SU-DHL-1 cells treated with PROTACs; format: cell-based; details: 0.1 μM, 5 h
Summary of the method: as §1

ZFP91 [3] = target: T1, ZFP91; experiment: Immunoblot of endogenous ZFP91 in SU-DHL-1 cells; format: cell-based
Summary of the method: as §2

[4] = test system: ZF degrons fused to eGFP in U2OS cells; experiment: Automated imaging assay for degradation of ZF degron-tagged eGFP; format: cell-based; details: 14 stable U2OS ZF reporter cell lines, 24 h, dosing range 4.3 nM to 6 μM
Summary of the method: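 U2OS lines stably carrying lentiviral Cilantro 2 reporters (ZF degron–eGFP plus untagged mCherry) under 1 μg ml−1 puromycin. 3,000 cells/well seeded onto compound-preprinted plates; 24 h. PBS wash, 4% paraformaldehyde fix, nuclear stain, eGFP/mCherry imaging. Per-cell eGFP normalized to mCherry, well means to DMSO wells; 1 minus value gives degradation fraction, summed across doses as degradation score. Z′ from controls.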

ZFP91 [5] = target: T1, ZFP91; experiment: Immunoblot of endogenous ZFP91 in H2228 cells; format: cell-based
Summary of the method: as §2

ZFP91 and IKZF3 = experiment: Immunoblot of endogenous ZFP91 and IKZF3 in MM1.S cells; format: cell-based
Summary of the method: as §2

[6] = test system: ZF proteins and other off-targets in MOLT4 and KELLY cells; experiment: MS-based global proteomics of MOLT4 and KELLY cells treated with imide analogues; format: cell-based, human; details: 1 μM, 5 h
Summary of the method: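 MOLT4 or Kelly cells given 1 μM compound or DMSO, 5 h. PBS-washed pellets snap-frozen, lysed in 8 M urea, 50 mM NaCl, 50 mM EPPS pH 8.5 with inhibitors by bead beating; Bradford quantitation. 50 μg protein reduced, alkylated, methanol/chloroform precipitated; LysC (1:50, 12 h, room temperature) then trypsin (1:50, 6 h, 37 °C). C18-desalted, LC–MS. Abundances scaled; limma statistics.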

How did the “BRET signal, ternary complex formation between CRBN and ZFP91” value [1] turn out when N#Cc1ccc(O[C@H]2CC[C@H](NC(=O)c3ccc(N4CCC(CN5CCN(c6cc7c(cc6F)C(=O)N(C6CCC(=O)NC6=O)C7=O)CC5)CC4)nn3)CC2)cc1Cl (some centres unmarked) [ARV110] was run?
The value was “reduced ternary complex formation with off-target ZFP91”.

Which results are given for Cc1cc(Nc2ncc(Cl)c(Nc3ccccc3S(=O)(=O)C(C)C)n2)c(OC(C)C)cc1C1CCN(CC(=O)NCCNc2cccc3c2C(=O)N(C2CCC(=O)NC2=O)C3=O)CC1 (centres unmarked) [MS4078]?
degradation of SALL4 (global proteomics) (SALL4): induced degradation of SALL4; off-target degradation of endogenous ZFP91 (immunoblot) (ZFP91 [2]): off-target degradation of endogenous ZF protein ZFP91; degradation of ALK (global proteomics) (ALK): induced degradation of ALK; off-target degradation of endogenous ZFP91 (immunoblot) (ZFP91 [3]): off-target degradation of endogenous ZF proteins ZFP91; degradation of ZF degron-tagged eGFP (off-target ZF degradation) [4]: had a high level of off-target ZF degradation; off-target degradation of endogenous ZFP91 (immunoblot) (ZFP91 [5]): off-target degradation of endogenous ZF proteins ZFP91

For Nc1ccc2c(c1)C(=O)N(C1CCC(=O)NC1=O)C2=O (centres unmarked) [compound 8, 5-aminothalidomide], which “degradation of endogenous ZFP91 and IKZF3 (immunoblot)” value (ZFP91 and IKZF3) is on record?
Its value is “decrease in overall degradation potency as compared to pomalidomide”.

CC[C@H](C(=O)N1CCCC[C@H]1C(=O)O[C@H](CCc1ccc(OC)c(OC)c1)c1ccccc1OCC(=O)NCCCCCCOc1cccc2c1C(=O)N(C1CCC(=O)NC1=O)C2=O)c1cc(OC)c(OC)c(OC)c1 (some centres unmarked) [dTAG-13] was tested. Which “off-target degradation of endogenous ZFP91 (immunoblot)” value (ZFP91 [2]) did it give?
The value was “off-target degradation of endogenous ZF protein ZFP91”.

For Nc1cccc2c1C(=O)N(C1CCC(=O)NC1=O)C2=O (centres unmarked) [pomalidomide], which “degradation of ZF proteins and other off-targets (global proteomics)” value [6] is on record?
Its value is “triggered the degradation of several ZF proteins”.

What about the “degradation of ZF degron-tagged eGFP (off-target ZF degradation)” value [4] of the same compound?
The value was “degraded all 12 ZF degrons that are sensitive to it in a dose-dependent manner”.
